In ChEMBL document CHEMBL3526015, “Metabolism of the c-Fos/activator protein-1 inhibitor T-5224 by multiple human UDP-glucuronosyltransferase isoforms” (Drug Metab Dispos, 2011) one finds Ki, Drug metabolism and Vmax/Km data, which are given here for 1 molecule.

Series [1] concerns the target Liver microsome. Put plainly: Substrate inhibition of T-5224 acyl O-glucuronide formation in human liver microsomes after 10 to 60 mins by HPLC method. The method in brief:
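Pooled liver (0.5 mg protein/mL) or intestinal (0.25 mg protein/mL) microsomes in 50 mM Tris-HCl pH 7.5, 8 mM MgCl2, alamethicin, 2% DMSO. T-5224 at 1–50 μM, 5 min preincubation at 37°C, started with 2 mM UDPGA. Incubated 10 min, or 20 min for intestinal microsomes at 1–5 μM. Acetonitrile stop, glucuronides by HPLC at 290 nm. Triplicates fitted to a substrate-inhibition model.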

The target in the next series is T1, Cytochrome P450 2C8 (Homo sapiens, UniProt P10632).
T1 sequence (P10632 whole entry): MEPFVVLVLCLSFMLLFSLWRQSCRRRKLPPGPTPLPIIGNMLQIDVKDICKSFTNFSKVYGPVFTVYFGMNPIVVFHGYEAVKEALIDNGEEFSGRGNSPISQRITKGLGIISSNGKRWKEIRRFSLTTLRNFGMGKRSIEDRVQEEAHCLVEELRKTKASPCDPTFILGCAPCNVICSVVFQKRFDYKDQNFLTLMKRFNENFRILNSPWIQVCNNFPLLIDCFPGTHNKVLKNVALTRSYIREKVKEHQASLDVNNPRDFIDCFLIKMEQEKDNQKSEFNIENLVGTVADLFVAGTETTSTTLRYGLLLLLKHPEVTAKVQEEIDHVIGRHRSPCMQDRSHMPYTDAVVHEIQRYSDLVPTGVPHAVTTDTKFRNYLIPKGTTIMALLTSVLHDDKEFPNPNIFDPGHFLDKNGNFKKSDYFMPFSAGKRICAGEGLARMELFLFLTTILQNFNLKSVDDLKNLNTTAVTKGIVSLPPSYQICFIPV
Nature of the series: Drug metabolism assessed as human CYP2C8-mediated metabolite formation at 2 uM after 30 mins by HPLC method. The series is classed as ADME. Conditions: recombinant enzyme, 0.5 h. The method, boiled down:
(§1)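 Each recombinant human P450 was used at 50 pmol/mL with an NADPH-generating system and 2 μM 14C-T-5224 (0.5% DMSO final). Buffer was 100 mM Tris-HCl pH 7.5, except 100 mM potassium phosphate pH 7.4 for CYP2A6 and CYP2C9*1. Incubation ran 30 min at 37°C and was stopped with acetonitrile/methanol. Radioactive metabolite peaks were detected by C18 HPLC.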

For series [2], the target named is T2, UDP-glucuronosyltransferase 1A3 (Homo sapiens, UniProt P35503).
T2 sequence (P35503 whole entry): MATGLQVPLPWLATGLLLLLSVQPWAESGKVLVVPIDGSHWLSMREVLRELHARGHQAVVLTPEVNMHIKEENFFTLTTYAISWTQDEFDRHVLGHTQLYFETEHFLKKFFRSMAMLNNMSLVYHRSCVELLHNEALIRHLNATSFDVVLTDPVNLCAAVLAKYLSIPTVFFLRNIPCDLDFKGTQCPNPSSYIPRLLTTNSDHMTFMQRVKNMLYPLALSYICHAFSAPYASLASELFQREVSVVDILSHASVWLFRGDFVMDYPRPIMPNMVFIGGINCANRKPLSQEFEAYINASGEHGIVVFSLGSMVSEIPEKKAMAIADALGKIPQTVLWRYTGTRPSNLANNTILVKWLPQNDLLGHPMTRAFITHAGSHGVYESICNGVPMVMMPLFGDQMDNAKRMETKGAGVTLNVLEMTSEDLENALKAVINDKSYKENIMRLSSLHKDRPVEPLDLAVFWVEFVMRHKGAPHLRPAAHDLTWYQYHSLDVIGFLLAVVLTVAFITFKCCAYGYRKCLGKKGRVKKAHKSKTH
Put plainly: Drug metabolism assessed as Vmax/Km ratio for human UGT1A3-mediated T-5224 acyl O-glucuronide formation per mg protein after 10 to 60 mins in presence of UDP-glucuronic acid by HPLC method. In kind it is ADME. Conditions: recombinant enzyme. The method, boiled down:
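Kinetics used recombinant UGT1A1, 1A3 or 1A8 (0.1 mg protein/mL) with T-5224 at 1–50 μM, 2 mM UDPGA and 60 min at 37°C, in triplicate. G2/G3 were measured by HPLC at 290 nm and fitted to a substrate-inhibition model (Vmax, Km, Ksi). UGT content was quantified by immunoblot, and kcat = Vmax/E0 was derived from it.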

A further series addresses Cytochrome P450 3A4 (Homo sapiens, UniProt P08684). Nature of the series: Drug metabolism assessed as human CYP3A4-mediated metabolite formation at 2 uM after 30 mins by HPLC method. In kind it is ADME. Conditions: recombinant enzyme, 0.5 h. The method, boiled down: as §1
Series [3] has as its target T3, UDP-glucuronosyltransferase 1A8 (Homo sapiens, UniProt Q9HAW9).
T3 sequence (Q9HAW9 whole entry): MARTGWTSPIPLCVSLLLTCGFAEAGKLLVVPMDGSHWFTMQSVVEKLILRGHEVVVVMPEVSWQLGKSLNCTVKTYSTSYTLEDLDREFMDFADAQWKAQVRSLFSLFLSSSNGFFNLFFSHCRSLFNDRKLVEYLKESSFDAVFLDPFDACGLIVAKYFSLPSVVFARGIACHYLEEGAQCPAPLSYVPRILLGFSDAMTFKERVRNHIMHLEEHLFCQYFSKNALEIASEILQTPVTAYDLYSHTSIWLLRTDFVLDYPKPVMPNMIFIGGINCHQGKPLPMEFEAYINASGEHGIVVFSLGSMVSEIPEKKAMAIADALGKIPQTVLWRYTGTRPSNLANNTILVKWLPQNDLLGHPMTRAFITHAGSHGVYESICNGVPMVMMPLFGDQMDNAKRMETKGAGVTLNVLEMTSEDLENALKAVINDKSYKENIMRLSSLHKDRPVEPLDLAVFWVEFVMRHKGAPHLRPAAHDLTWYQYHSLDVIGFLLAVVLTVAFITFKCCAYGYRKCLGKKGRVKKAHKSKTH
Put plainly: Drug metabolism assessed as human UGT1A8-mediated T-5224 hydroxyl O-glucuronide formation at 5 to 50 uM after 60 mins in presence of UDP-glucuronic acid by HPLC method. The series is classed as ADME. Conditions: recombinant enzyme, 1 h.

Series [4] deals with Liver microsome. Put plainly: Drug metabolism in human liver microsomes assessed as T-5224 acyl O-glucuronide formation at 10 uM after 10 mins in presence of beta-estradiol by HPLC method. In kind it is ADME. The method, boiled down:
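Pooled human liver microsomes or recombinant UGT1A1 were incubated with 10 μM T-5224, 2 mM UDPGA and β-estradiol at 0–500 μM (2% DMSO), in Tris-HCl/MgCl2/alamethicin buffer. Incubation was 10 min (liver microsomes) or 60 min (UGT1A1) at 37°C. G2/G3 were read by HPLC at 290 nm, as mean ± SD, n = 3.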

Cytochrome P450 3A4, sequence (P08684 whole entry): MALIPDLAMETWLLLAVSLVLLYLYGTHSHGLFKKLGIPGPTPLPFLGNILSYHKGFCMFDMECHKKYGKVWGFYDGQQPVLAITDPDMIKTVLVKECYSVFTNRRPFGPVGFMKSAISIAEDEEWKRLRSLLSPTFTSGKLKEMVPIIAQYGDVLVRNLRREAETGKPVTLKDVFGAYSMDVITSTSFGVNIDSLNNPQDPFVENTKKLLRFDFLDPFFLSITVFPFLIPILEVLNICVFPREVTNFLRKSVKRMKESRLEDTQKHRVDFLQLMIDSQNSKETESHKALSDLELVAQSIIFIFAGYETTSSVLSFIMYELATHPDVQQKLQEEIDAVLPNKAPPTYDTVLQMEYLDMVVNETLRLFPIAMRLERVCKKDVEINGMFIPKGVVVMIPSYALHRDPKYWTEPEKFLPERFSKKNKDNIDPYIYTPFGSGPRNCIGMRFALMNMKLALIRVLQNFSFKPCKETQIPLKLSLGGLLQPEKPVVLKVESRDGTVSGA

Molecule `O=C(O)CCc1cc(C(=O)c2ccc(OC3CCCC3)cc2O)ccc1OCc1ccc2c(O)noc2c1` returned a Ki at Liver microsome [1] of 13.2 µM. Also, the Drug metabolism result on Cytochrome P450 2C8 is “metabolite_not_detected”; at Cytochrome P450 3A4, “metabolite_not_detected”; in series [3], “metabolite_detected”; in the series with Liver microsome [4], “metabolite_not_detected”. The Vmax/Km in series [2] amounted to 15.5 µL/min.
